# In ChEMBL document CHEMBL1133128, “Hepatitis C viral IRES inhibition by phenazine and phenazine-like molecules” (Bioorg Med Chem Lett, 2000):
# Legend:
# [1] = Ratio of inhibitory concentration against Hepatitis C Viral IRES in HC40 cells to that of HCF cells was determined; assay type: functional
# How it was run: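 Ratio of the HC40 value to the HCF value. HCF cells are pooled Huh-7 stably transfected with CMV-Fluci (CMV control, no IRES control). Both lines seeded at 1.5×10^4/well 24 h ahead, dosed at various concentrations in 0.2% DMSO final for 24 h at 37 °C, washed twice in PBS, lysed in luciferin buffer for 10 min in the dark, and luciferase read.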
# [2] = test system: Huh-7; assay: Cytotoxic concentration of compound HC40 cells determined by using MTT assay; assay type: functional; conditions: Homo sapiens
# [3] = test system: Huh-7; assay: Anti-Hepatitis C Viral IRES activity of compound by measured as Fluci signal in HC40 cells; assay type: functional, cell-based; conditions: Homo sapiens
# How it was run: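 Huh7-derived HC40 line expressing CAT-IRES-Fluci under a CMV promoter, so luciferase reports IRES-dependent translation. Cells seeded at 1.5×10^4/well 24 h before dosing. Compounds added at various concentrations in 0.2% DMSO final and incubated 24 h at 37 °C. Cells washed twice in PBS, lysed 10 min in the dark in luciferin lysis buffer, then luciferase read.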
SMILES,Ratio [1],CC50 [2],IC50 [3]
Cc1cc2nc3ccc(N(C)C)cc3nc2cc1N,10,> 10 µg/mL,0.02 µg/mL
Nc1ccc(Nc2ccc(N)cc2)cc1,–,–,> 10 µg/mL
Cc1cc2nc3ccc(N(C)C)cc3nc2cc1I,–,> 10 µg/mL,> 10 µg/mL
CC(=O)[O-].Nc1ccc2nc3ccc(N)cc3[s+]c2c1 [THIONIN ACETATE],1.7,4.67 µg/mL,2.86 µg/mL
Cc1cc2c(cc1N)N(c1ccccc1C)c1cc(N(C)C)c(C)cc1N2,1,> 10 µg/mL,1 µg/mL
CCN(CC)c1ccc2[o+]c3cc(C)c(N)cc3nc2c1.[Cl-],3,< 1 µg/mL,1 µg/mL
Nc1ccc2c(c1)NC(=O)c1cc(N)cnc1O2,–,> 10 µg/mL,> 10 µg/mL
CN(C)c1ccc2c(c1)Sc1cc(N(C)C)ccc1N2C(=O)c1ccccc1,–,> 10 µg/mL,> 10 µg/mL
Nc1ccc2c(c1)Oc1ncccc1C(=O)N2,–,> 10 µg/mL,> 10 µg/mL
CN(C)c1ccc(Nc2ccc(N(C)C)cc2)cc1,0.8,2.3 µg/mL,2.19 µg/mL
Cc1cc2nc3ccc(O)cc3nc2cc1N,>2.7,> 10 µg/mL,3.74 µg/mL
Nc1ccc2[nH]c3ccc(N)cc3c2c1,–,> 10 µg/mL,> 10 µg/mL
CN(C)c1ccc(C(=O)c2ccc(N(C)C)cc2)cc1 [MICHLER'S KETONE],–,–,> 10 µg/mL
Nc1cc2nc3ccccc3nc2cc1N,2.5,> 10 µg/mL,4.03 µg/mL
